Experimental data as given in ChEMBL document CHEMBL4414574, “Structure-Based Discovery and Development of a Series of Potent and Selective Bromodomain and Extra-Terminal Protein Inhibitors” (J Med Chem, 2019).
Active and inactive are the calls of the source. The calls are words filed in the database; no cut-off is given here.

Experiments:
Cytochrome P450 1A2 = target: T1, Cytochrome P450 1A2 (Homo sapiens, UniProt P05177); test: Time-dependent inhibition of CYP1A2 in human liver microsomes at 10 uM using phenacetin as substrate preincubated up to 30 mins followed by NADPH generating system addition and measured after 10 mins; format: ADME
T1 sequence (P05177 whole entry): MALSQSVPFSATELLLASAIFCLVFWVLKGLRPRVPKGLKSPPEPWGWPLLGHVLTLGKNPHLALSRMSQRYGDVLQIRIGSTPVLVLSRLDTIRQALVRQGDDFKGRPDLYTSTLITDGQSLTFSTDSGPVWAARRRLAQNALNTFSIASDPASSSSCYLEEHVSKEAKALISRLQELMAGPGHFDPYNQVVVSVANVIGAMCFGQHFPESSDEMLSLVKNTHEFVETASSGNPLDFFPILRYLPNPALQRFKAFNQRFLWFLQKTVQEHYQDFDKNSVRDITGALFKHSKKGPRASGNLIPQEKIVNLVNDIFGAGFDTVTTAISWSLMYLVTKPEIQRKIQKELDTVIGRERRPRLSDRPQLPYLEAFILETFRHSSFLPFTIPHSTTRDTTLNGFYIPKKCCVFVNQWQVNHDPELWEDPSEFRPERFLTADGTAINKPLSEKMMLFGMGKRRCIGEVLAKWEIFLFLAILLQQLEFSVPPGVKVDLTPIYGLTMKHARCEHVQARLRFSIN
In short: (§1)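 Human liver microsomes 0.2 mg/mL, 100 mM phosphate pH 7.4, 10 μM test compound, preincubated 0, 5, 10 and 30 min at 37 °C; then NADPH plus probe cocktail (5 μM midazolam, 50 μM testosterone, 5 μM dextromethorphan, 10 μM diclofenac, 50 μM phenacetin, 50 μM S-(+)-mephenytoin) added; 10 min reaction; kobs in units of 10^-4/min.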

CYP2C9 = CYP2C9 (Homo sapiens, UniProt P11712); test: Reversible inhibition of CYP2C9 in human liver microsomes at 10 uM using diclofenac as substrate preincubated for 5 mins followed by NADPH generating system addition and measured after 20 mins relative to control; format: ADME; settings: probe diclofenac
Sequence of CYP2C9 (P11712 whole entry): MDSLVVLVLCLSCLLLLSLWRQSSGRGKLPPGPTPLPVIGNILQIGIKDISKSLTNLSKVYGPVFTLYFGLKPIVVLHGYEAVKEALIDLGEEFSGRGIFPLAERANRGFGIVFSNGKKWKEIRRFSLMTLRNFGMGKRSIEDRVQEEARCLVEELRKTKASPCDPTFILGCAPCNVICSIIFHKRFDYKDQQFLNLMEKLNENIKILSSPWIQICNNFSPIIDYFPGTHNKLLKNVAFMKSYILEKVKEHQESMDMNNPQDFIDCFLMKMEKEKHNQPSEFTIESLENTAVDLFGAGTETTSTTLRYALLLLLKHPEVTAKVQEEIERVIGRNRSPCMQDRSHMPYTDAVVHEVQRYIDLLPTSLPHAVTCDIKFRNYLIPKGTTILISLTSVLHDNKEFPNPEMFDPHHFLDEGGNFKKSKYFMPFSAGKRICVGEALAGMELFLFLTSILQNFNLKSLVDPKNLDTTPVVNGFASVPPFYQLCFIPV
In short: (§2)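 Human liver microsomes 0.2 mg/mL, 100 mM phosphate pH 7.4, 10 μM test compound, probe cocktail (10 μM midazolam, 100 μM testosterone, 10 μM dextromethorphan, 20 μM diclofenac, 100 μM phenacetin, 100 μM mephenytoin); organic solvent <1%; 5 min preincubation at 37 °C, started with NADPH-generating system, 20 min reaction; metabolite formation expressed relative to PBS control.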

MM1.S = test: Antiproliferative activity against human MM1S cells after 72 hrs by CCK8 or SRB assay; format: functional, cell-based
In short: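 IC50 against MM.1S cell proliferation was taken as the mean of three independent experiments, each run in triplicate, reported with SEM.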

[1] = Half life in human liver microsomes at 1 uM preincubated for 5 mins followed by NADPH addition and measured after 5 to 30 mins by LC/MS/MS analysis; format: ADME, Microsome
[2] = Intrinsic clearance in human liver microsomes at 1 uM preincubated for 5 mins followed by NADPH addition and measured after 5 to 30 mins by LC/MS/MS analysis; format: ADME, Microsome; settings: read-out: CLH
In short: (§3)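 Liver microsomes (0.5 mg/mL) preincubated 5 min at 37 °C with 1 μM compound in 0.1 M phosphate buffer pH 7.4 containing 1 mM EDTA and 5 mM MgCl2; started with 1 mM NADPH; sampled at 0, 5, 10 and 30 min; quenched with cold acetonitrile; parent remaining quantified by LC/MS/MS.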

Cytochrome P450 2C19 = Cytochrome P450 2C19 (Homo sapiens, UniProt P33261); test: Time-dependent inhibition of CYP2C19 in human liver microsomes at 10 uM using mephenytoin as substrate preincubated up to 30 mins followed by NADPH generating system addition and measured after 10 mins; format: ADME; in short: as §1
Sequence of Cytochrome P450 2C19 (P33261 whole entry): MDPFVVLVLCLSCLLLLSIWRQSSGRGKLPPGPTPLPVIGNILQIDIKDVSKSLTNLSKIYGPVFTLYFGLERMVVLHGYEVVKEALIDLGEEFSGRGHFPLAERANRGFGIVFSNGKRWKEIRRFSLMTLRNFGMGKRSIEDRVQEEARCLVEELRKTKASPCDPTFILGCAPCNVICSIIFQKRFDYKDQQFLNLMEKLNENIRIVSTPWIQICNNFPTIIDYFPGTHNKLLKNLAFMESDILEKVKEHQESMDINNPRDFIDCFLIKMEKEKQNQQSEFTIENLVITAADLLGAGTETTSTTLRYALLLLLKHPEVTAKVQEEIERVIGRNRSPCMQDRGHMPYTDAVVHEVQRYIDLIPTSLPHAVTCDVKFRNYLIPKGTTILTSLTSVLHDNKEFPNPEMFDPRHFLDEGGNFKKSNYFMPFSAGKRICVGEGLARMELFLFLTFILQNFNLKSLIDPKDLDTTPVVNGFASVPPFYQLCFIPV

[3] = Intrinsic clearance in mouse liver microsomes at 1 uM preincubated for 5 mins followed by NADPH addition and measured after 5 to 30 mins by LC/MS/MS analysis; format: ADME, Microsome; settings: read-out: CLH; in short: as §3
[4] = Cmax in ICR mouse at 10 mg/kg, po administered via gavage measured after 0.25 to 24 hrs by UPLC/MS analysis; format: ADME, organism-based; design: dose 10 mg/kg, route oral; settings: in vivo
In short: (§4)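 Male ICR mice dosed orally in 1% DMSO/0.5% HPMC vehicle; plasma or brain drug levels used to derive Tmax, Cmax, AUC0-t, AUC0-inf and T1/2.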

Cytochrome P450 2C9 = Cytochrome P450 2C9 (Homo sapiens, UniProt P11712); test: Time-dependent inhibition of CYP2C9 in human liver microsomes at 10 uM using diclofenac as substrate preincubated up to 30 mins followed by NADPH generating system addition and measured after 10 mins; format: ADME; in short: as §1
Sequence of Cytochrome P450 2C9 (P11712 whole entry): as the sequence (P11712 whole entry) above

[5] = Half life in ICR mouse at 10 mg/kg, po administered via gavage measured after 0.25 to 24 hrs by UPLC/MS analysis; format: ADME, organism-based; settings: in vivo; in short: as §4
[6] = AUC (0 to t) in ICR mouse at 10 mg/kg, po administered via gavage measured after 0.25 to 24 hrs by UPLC/MS analysis; format: ADME, organism-based; design: time 0.25-24 hr, dose 10 mg/kg, route oral; settings: in vivo
In short: (§5)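 Male ICR mice were dosed orally in 1% DMSO/0.5% HPMC vehicle. Plasma (and brain, where stated) concentrations gave Tmax, Cmax, T1/2, AUC0-t and AUC0-inf.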

Cytochrome P450 3A4 = Cytochrome P450 3A4 (Homo sapiens, UniProt P08684); test: Time-dependent inhibition of CYP3A4 in human liver microsomes at 10 uM using midazolam or testosterone as substrate preincubated up to 30 mins followed by NADPH generating system addition and measured after 10 mins; format: ADME; in short: as §1
[7] = target: Bromodomain-containing protein 2 (Homo sapiens) (UniProt P25440); test: Inhibition of BRD2 bromodomain 2 (unknown origin)
Sequence of Bromodomain-containing protein 2 (Homo sapiens) (P25440 whole entry, looked up): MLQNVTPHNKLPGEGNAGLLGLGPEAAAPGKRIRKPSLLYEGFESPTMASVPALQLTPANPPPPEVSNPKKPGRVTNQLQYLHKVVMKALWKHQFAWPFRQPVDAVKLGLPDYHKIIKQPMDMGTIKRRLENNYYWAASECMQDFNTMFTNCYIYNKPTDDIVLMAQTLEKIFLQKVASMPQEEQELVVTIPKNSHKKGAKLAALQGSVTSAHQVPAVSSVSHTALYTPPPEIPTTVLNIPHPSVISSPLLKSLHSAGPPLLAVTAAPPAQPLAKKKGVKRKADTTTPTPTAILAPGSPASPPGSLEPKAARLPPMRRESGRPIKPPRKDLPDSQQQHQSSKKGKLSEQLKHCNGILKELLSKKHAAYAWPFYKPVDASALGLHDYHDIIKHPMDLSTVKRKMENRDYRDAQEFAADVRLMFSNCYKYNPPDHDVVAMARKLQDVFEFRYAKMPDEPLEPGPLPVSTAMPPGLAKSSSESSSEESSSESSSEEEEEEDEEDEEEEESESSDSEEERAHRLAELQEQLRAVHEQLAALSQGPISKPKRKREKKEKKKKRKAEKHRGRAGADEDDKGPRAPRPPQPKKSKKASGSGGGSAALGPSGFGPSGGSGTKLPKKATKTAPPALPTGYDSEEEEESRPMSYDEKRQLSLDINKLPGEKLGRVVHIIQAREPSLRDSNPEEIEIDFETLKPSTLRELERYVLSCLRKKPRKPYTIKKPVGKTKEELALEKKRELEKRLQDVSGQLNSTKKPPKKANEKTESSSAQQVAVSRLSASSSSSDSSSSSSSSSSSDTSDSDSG
In short: (§6)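 Bromodomain binding panel (32 bromodomains) screened at 1 μM; primary binding read-out reported as percent of control, lower values meaning stronger binding.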

[8] = target: T2, Bromodomain-containing protein 4 (Homo sapiens, UniProt O60885); test: Displacement of 5-FITC labelled (+)-JQ1 from His6-tagged human BRD4 bromodomain 1 expressed in Escherichia coli BL21(DE3) )-codon plus-RIL cells incubated for 4 hrs in dark condition by fluorescence anisotropy binding assay
[9] = target: T2, Bromodomain-containing protein 4; test: Inhibition of BRD4 bromodomain 2 (unknown origin)
[10] = target: Histone acetyltransferase p300 (Homo sapiens) (UniProt Q09472); test: Inhibition of EP300 (unknown origin) at 1 uM; in short: as §6
Sequence of Histone acetyltransferase p300 (Homo sapiens) (Q09472 whole entry): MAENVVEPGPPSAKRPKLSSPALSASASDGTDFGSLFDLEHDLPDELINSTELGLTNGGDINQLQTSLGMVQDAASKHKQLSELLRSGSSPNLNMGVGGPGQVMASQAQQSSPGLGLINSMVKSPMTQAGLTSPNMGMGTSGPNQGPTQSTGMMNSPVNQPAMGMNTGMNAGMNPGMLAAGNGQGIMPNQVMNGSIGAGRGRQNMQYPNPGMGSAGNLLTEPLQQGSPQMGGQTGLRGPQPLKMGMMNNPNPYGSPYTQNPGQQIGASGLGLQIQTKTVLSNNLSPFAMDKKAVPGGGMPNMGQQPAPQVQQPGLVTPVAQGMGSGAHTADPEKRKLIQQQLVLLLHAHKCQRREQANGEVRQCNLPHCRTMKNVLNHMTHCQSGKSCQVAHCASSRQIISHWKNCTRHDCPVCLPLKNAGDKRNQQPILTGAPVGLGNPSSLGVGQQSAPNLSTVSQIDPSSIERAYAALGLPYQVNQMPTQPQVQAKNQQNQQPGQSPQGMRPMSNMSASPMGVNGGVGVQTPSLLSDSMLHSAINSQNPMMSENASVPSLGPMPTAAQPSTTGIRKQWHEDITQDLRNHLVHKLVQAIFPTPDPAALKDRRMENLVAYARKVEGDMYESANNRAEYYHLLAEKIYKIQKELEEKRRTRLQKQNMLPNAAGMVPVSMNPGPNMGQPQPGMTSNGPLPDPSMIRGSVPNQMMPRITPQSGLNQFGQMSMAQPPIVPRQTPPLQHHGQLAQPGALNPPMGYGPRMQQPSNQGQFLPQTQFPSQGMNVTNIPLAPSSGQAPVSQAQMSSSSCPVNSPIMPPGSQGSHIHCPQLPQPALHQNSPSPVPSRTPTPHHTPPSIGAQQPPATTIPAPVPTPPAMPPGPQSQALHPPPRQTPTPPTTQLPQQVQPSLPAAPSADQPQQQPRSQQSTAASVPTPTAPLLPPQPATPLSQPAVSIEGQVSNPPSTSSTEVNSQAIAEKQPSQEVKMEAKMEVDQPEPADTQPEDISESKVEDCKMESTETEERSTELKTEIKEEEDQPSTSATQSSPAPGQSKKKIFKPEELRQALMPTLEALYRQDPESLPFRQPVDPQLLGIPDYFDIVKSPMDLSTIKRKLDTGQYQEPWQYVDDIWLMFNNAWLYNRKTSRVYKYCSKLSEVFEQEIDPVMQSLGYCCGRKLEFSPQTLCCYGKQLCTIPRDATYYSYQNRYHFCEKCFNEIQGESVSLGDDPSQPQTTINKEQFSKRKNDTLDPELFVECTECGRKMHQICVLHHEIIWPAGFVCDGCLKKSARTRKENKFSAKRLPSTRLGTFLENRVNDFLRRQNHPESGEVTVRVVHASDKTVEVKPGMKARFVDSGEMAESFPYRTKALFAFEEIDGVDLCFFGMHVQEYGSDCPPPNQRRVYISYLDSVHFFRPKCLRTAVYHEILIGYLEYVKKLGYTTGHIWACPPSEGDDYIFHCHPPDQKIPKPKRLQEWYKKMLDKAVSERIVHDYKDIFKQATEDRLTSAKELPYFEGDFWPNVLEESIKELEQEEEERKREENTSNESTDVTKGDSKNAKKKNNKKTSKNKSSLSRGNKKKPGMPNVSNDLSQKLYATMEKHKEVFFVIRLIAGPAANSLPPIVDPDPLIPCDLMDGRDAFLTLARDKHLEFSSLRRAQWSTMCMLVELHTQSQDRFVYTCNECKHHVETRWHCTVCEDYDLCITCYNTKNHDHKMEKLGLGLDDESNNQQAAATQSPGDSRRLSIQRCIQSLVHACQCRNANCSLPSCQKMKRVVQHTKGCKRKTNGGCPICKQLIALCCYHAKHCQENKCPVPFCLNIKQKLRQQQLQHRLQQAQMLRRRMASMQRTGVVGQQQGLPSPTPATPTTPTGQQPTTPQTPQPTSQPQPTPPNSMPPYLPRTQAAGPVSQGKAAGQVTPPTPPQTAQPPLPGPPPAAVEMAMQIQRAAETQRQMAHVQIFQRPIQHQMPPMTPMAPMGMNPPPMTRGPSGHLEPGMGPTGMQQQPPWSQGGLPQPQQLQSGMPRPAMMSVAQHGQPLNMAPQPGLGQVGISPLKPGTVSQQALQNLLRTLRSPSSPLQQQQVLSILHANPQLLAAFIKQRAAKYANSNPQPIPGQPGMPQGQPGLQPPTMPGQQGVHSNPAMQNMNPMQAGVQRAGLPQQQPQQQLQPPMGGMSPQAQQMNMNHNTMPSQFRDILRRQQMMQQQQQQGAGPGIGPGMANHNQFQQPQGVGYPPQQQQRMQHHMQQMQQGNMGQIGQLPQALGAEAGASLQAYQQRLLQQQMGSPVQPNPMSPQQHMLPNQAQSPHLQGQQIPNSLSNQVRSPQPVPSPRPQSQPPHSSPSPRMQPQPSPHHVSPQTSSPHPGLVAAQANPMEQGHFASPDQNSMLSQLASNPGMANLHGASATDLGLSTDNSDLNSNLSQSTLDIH

CYP2C19 = CYP2C19 (Homo sapiens, UniProt P33261); test: Reversible inhibition of CYP2C19 in human liver microsomes at 10 uM using mephenytoin as substrate preincubated for 5 mins followed by NADPH generating system addition and measured after 20 mins relative to control; format: ADME; settings: probe mephenytoin; in short: as §2
Cytochrome P450 2D6 = Cytochrome P450 2D6 (Homo sapiens, UniProt P10635); test: Time-dependent inhibition of CYP2D6 in human liver microsomes at 10 uM using dextromethorphan as substrate preincubated up to 30 mins followed by NADPH generating system addition and measured after 10 mins; format: ADME; in short: as §1
[11] = target: T2, Bromodomain-containing protein 4; test: Inhibition of BRD4 bromodomain 1 (unknown origin)
In short: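 BRD4 BD1 (His6-tagged, E. coli BL21(DE3)-expressed, Ni-NTA purified) at 10 nM with 5 nM FITC-labelled (+)-JQ1 tracer; 50 mM HEPES pH 7.4, 150 mM NaCl, 0.5 mM CHAPS, DMSO 2‰ final; graded inhibitor; 4 h dark equilibration at room temperature; fluorescence anisotropy read (ex 485/em 530 nm). IC50 from two independent experiments in duplicate, mean ± SEM.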

[12] = target: Bromodomain-containing protein 2 (Homo sapiens) (UniProt P25440); test: Inhibition of BRD2 bromodomain 1 (unknown origin)
[13] = AUC (0 to infinity) in ICR mouse at 10 mg/kg, po administered via gavage measured after 0.25 to 24 hrs by UPLC/MS analysis; format: ADME, organism-based; design: dose 10 mg/kg, route oral, time infinity; settings: in vivo; in short: as §5
[14] = Half life in mouse liver microsomes at 1 uM preincubated for 5 mins followed by NADPH addition and measured after 5 to 30 mins by LC/MS/MS analysis; format: ADME, Microsome; settings: mouse liver microsomes
[15] = Tmax in ICR mouse at 10 mg/kg, po administered via gavage measured after 0.25 to 24 hrs by UPLC/MS analysis; format: ADME, organism-based; settings: in vivo
In short: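 Male ICR mice dosed orally (3, 10 or 100 mg/kg, per line) in 1% DMSO/0.5% HPMC vehicle; plasma drug levels measured.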

CYP3A4 = CYP3A4 (Homo sapiens, UniProt P08684); test: Reversible inhibition of CYP3A4 in human liver microsomes at 10 uM using midazolam or testosterone as substrate preincubated for 5 mins followed by NADPH addition and measured after 20 mins relative to control; format: ADME; settings: probe midazolam or testosterone; in short: as §2
CYP2D6 = CYP2D6 (Homo sapiens, UniProt P10635); test: Reversible inhibition of CYP2D6 in human liver microsomes at 10 uM using dextromethorphan as substrate preincubated for 5 mins followed by NADPH generating system addition and measured after 20 mins relative to control; format: ADME; settings: probe dextromethorphan; in short: as §2
[16] = Metabolic stability in mouse liver microsomes at 1 uM preincubated for 5 mins followed by NADPH addition and measured after 5 to 30 mins by LC/MS/MS analysis; format: ADME, Microsome; in short: as §3
[17] = Metabolic stability in human liver microsomes at 1 uM preincubated for 5 mins followed by NADPH addition and measured after 5 to 30 mins by LC/MS/MS analysis; format: ADME, Microsome; in short: as §3

Row | TDI (Cytochrome P450 1A2) | inhibition at 20 min, 10 µM (CYP2C9) [%] | IC50 (MM1.S) [nM] | TDI (Cytochrome P450 2C19) | TDI (Cytochrome P450 2C9) | TDI (Cytochrome P450 3A4) | inhibition [7] | IC50 [8] [nM] | inhibition [9] | inhibition [10] | TDI (Cytochrome P450 2D6) | inhibition [11] | inhibition activity call (active/inactive) [12] | SMILES | other results
1 | 51 ×10⁻⁴ /min | 30 | 26.1 | 141 ×10⁻⁴ /min | 74 ×10⁻⁴ /min | 55 ×10⁻⁴ /min | Active | 5.4 | Active | inactive | Not Active | Active | Active | Cc1ccc(-n2nc(C(=O)N3CCN(C)CC3)nc2-c2ccc3c(c2)N(C2CCCC2)[C@H](C)C(=O)N3C)cc1 | half-life at 1 µM [1]: 23 min; microsomal CLint at 1 µM [2]: 61 µL/min/mg; microsomal CLint at 1 µM [3]: 34 µL/min/mg; Cmax [4]: 42900 ng/mL; half-life [5]: 36 min; AUC(0-t) [6]: 58100 ng·h/mL; inhibition at 20 min, 10 µM (CYP2C19): 19%; AUC(0-inf) [13]: 58100 ng·h/mL; half-life at 1 µM [14]: 41 min; Tmax [15]: 18 min; inhibition at 20 min, 10 µM (CYP3A4): 31%; inhibition at 20 min, 10 µM (CYP2D6): 3%
2 | Not Active | > 50 | 3.9 | Not Active | Not Active | Not Active | Active | 5.2 | Active | inactive | Not Active | Active | Active | Cc1ccc(-n2c(C)nnc2-c2ccc3c(c2)N(C2CCCC2)[C@H](C)C(=O)N3C)cc1 | Stability [16]: Stable; Stability [17]: Stable
